NS3 helicase inh: blocks Hepatitis C virus NS3 helicase unwinding; NS3 helicase DNA unwinding, Cy5 molecular beacon fluorescence; inhibition, % at 10.9 µM; 0.56% of 290,000 active; AID 1800;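 active means inhibition above the mean of all tested compounds plus 3 SD, set per campaign, cut at about 35% in these data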
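Measured by: Cy5 fluorescence, 0 and 60 min reads / Assay system: NS3 helicase fragment of HCV / Control set: low DMSO, high thioflavine S at 110 µM / Times: 1 h reaction at 25 °C, ATP-initiated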
FID counter: displaces DNA intercalator in HCV helicase counter-screen | DNA fluorescent intercalator displacement, fluorescence | inhibition, % at 7.9 µM | 0.17% of 290,000 active; in the data active means inhibition above about 37%;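 further: higher means more ethidium bromide displaced from hairpin DNA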
VIM-2 inhibitor: blocks Pseudomonas aeruginosa VIM-2 metallo-beta-lactamase; 0.89% of 290,000 active; AID 1527; purified VIM-2, nitrocefin hydrolysis, epi-absorbance fluorescence; inhibition, % at 5.6 µM;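 active means inhibition above the mean of all tested compounds plus 3 SD, cutoff set per screening run, cut at about 7.5% in these data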;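 further: red hydrolysis product quenches plate fluorescence so inhibitors raise well fluorescence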
SUMO HTRF inh: SUMOylation inhibition. P63279. AID 2006. inhibition, % at 35 µM. 0.36% of 290,000 active. HTRF SUMOylation assay, SAE1/SAE2 + UBC9, in vitro; in the data active means inhibition above about 50%, passing the limit was not always enough
Target sequence (P63279 whole entry, looked up): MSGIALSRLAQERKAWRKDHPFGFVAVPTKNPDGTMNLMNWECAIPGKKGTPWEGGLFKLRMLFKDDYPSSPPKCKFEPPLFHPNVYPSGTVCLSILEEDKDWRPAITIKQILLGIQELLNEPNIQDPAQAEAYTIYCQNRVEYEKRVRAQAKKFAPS
IMP-1 inh-1: blocks Pseudomonas aeruginosa IMP-1 metallo-beta-lactamase. 0.45% of 290,000 active. inhibition, % at 5.6 µM. purified IMP-1, nitrocefin hydrolysis, epi-absorbance fluorescence;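 active means inhibition above the mean plus 3 SD of all compounds in the same screening run, cut at about 4.5% in these data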
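assay system = purified recombinant IMP-1 metallo-beta-lactamase enzyme | schedule = 15 min preincubation plus 25 min reaction at 25 °C | signal = Epi-absorbance fluorescence, 480 nm excitation, 530 nm emission | read-out basis = percent inhibition from optical density relative to buffer-blank wells | controls = IMP-1 with DMSO as 0%, enzyme-free DMSO as 100%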
IMP-1 inh-2: blocks IMP-1 metallo-beta-lactamase in VIM-2 selectivity screen; inhibition, % at 5.6 µM; AID 1856; shares compounds with VIM-2 inhibitor; purified IMP-1, nitrocefin hydrolysis, epi-absorbance fluorescence; 1,300 tested, under 10 active; call rule not given here
VIM-2 FRET ctr: counter-screen for VIM-2 inhibitors: epi-absorbance artifacts via FRET. shares compounds with VIM-2 inhibitor. purified VIM-2, CCF2 FRET substrate hydrolysis. inhibition, % at 5.6 µM. 23% of 1,300 active;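 active means inhibition above the mean of all tested compounds plus 3 SD, cut at about 19% in these data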
TEM-1 inh: selectivity counter-screen for VIM-2 inhibitors: E. coli TEM-1 inhibitors | shares compounds with VIM-2 inhibitor | inhibition, % at 5.6 µM | 3% of 1,300 active | Purified TEM-1, nitrocefin hydrolysis, epi-absorbance fluorescence;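 active means inhibition above that campaign's mean inhibition plus 3 SD, cut at about 0.46% in these data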
Target sequence (P62593 whole entry, looked up): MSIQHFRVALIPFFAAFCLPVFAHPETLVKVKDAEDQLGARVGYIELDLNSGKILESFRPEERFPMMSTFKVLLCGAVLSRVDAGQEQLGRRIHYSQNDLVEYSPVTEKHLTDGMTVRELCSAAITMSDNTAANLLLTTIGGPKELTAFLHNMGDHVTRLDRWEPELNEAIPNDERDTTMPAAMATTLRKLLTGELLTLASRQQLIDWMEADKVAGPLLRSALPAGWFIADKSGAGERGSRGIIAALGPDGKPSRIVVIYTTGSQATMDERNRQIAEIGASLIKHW
VIM-2 confirm 2: confirmation of P. aeruginosa VIM-2 metallo-beta-lactamase inhibitors; 96% of 1,300 active; inhibition, % at 5.6 µM; purified VIM-2, nitrocefin hydrolysis, epi-absorbance; AID 2187; shares compounds with VIM-2 inhibitor;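 active means inhibition of the VIM-2 beta-lactamase enzyme above about 11% from the earlier first-round screen, limit read from the data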
Of the large screens only hits and unclear results are named; the others gave an inactive call (follow-up assays come after a bar, where shown). Shown are actives, neighbours in structure and some others; about 2.1% of the full set was active somewhere.

Cc1cccn2c(=O)c3cc(C(=O)NCCCOC(C)C)sc3nc12	VIM-2 inhibitor 18 | IMP-1 inh-2 inactive | VIM-2 FRET ctr inactive | TEM-1 inh inactive | VIM-2 confirm 2 26
Cc1c(OCC(=O)NCCN2CCOCC2)ccc2c3c(c(=O)oc12)CCC3	VIM-2 inhibitor 26.9 | IMP-1 inh-2 inactive | VIM-2 FRET ctr inactive | TEM-1 inh inactive | VIM-2 confirm 2 31.2
O=C(c1ccco1)N1N=C(c2ccc(Cl)cc2)CC1c1ccco1 (stereo not given)	VIM-2 inhibitor 35.2 | IMP-1 inh-2 inactive | VIM-2 FRET ctr 69.3 | TEM-1 inh inactive | VIM-2 confirm 2 43.6
CCC1Cc2c(nc(N)c3c(N)nc(N4CCOCC4)c(C#N)c23)O1 (stereo not given)	none
Cc1nc(C)c(-c2csc(Nc3ccc(N)cc3)n2)s1	none
CCn1c2ccc(C)cc2c2nnc(SCCN3CCCCC3)nc21	VIM-2 inhibitor 26 | IMP-1 inh-2 inactive | VIM-2 FRET ctr inactive | TEM-1 inh inactive | VIM-2 confirm 2 35
Cc1ccsc1-c1n[nH]c(=S)n1C1CCCCC1	VIM-2 inhibitor 30.9 | IMP-1 inh-2 inactive | VIM-2 FRET ctr 57.0 | TEM-1 inh inactive | VIM-2 confirm 2 41.7
Cc1c(OCC(=O)NCCCN2CCCC2=O)ccc2c3c(c(=O)oc12)CCCC3	VIM-2 inhibitor 12 | IMP-1 inh-2 inactive | VIM-2 FRET ctr inactive | TEM-1 inh inactive | VIM-2 confirm 2 21
CCOC(=O)C(C)Sc1nc(-c2ccccn2)ncc1OC (stereo not given)	VIM-2 inhibitor 35.1 | IMP-1 inh-2 inactive | VIM-2 FRET ctr inactive | TEM-1 inh inactive | VIM-2 confirm 2 43.4
COc1ccc(-c2nn3c(-c4cccc(C)c4)nnc3s2)cc1OC	none (no result: SUMO HTRF inh)
Cc1c(C(=O)Nc2ccccc2C(=O)N2CCOCC2)cccc1[N+](=O)[O-]	none
O=Cc1cccn1Cc1ccccc1[N+](=O)[O-]	none
O=C(O)c1ccccc1Sc1ncnc2sc3c(c12)CCC3	VIM-2 inhibitor 29.2 | IMP-1 inh-2 inactive | VIM-2 FRET ctr 60.7 | TEM-1 inh inactive | VIM-2 confirm 2 37.2
O=C(O)c1ccccc1C(=O)c1cccc2ccccc12	VIM-2 inhibitor 31 | IMP-1 inh-2 inactive | VIM-2 FRET ctr 54 | TEM-1 inh inactive | VIM-2 confirm 2 35
O=C1Cc2cc([N+](=O)[O-])ccc2N1c1c(Cl)cccc1Cl	none
CCCCN(C)C(=O)c1cc2c(Cl)nc3ccccc3c2s1	VIM-2 inhibitor 13.1 | IMP-1 inh-2 inactive | VIM-2 FRET ctr inactive | TEM-1 inh inactive | VIM-2 confirm 2 19.2
CC1=Nc2ccc(C)cc2/C1=C/c1c(N)n2nc(CC(=O)N3CCOCC3)sc2nc1=O	VIM-2 inhibitor 12 | IMP-1 inh-2 inactive | VIM-2 FRET ctr 22 | TEM-1 inh inactive | VIM-2 confirm 2 16
c1cncc(Nc2nc(-c3cccnc3)cs2)c1	VIM-2 inhibitor 12 | IMP-1 inh-2 inactive | VIM-2 FRET ctr inactive | TEM-1 inh inactive | VIM-2 confirm 2 41
CCOC(=O)N=S(N)(=O)c1ccccc1 (stereo not given)	VIM-2 inhibitor 23 | IMP-1 inh-2 inactive | VIM-2 FRET ctr 51 | TEM-1 inh inactive | VIM-2 confirm 2 34
Cc1cccc(C(C(=O)NC2CCCC2)N(C(=O)c2csnn2)C2CC2)c1 (stereo not given)	none
Cc1cc2nc(N=C(N)N)nc(C)c2cc1C	VIM-2 inhibitor 17 | IMP-1 inh-2 inactive | VIM-2 FRET ctr inactive | TEM-1 inh inactive | VIM-2 confirm 2 26
Cc1cc(C)c2c(c1)c1nnc(SCCN3CCOCC3)nc1n2C	VIM-2 inhibitor 23 | IMP-1 inh-2 inactive | VIM-2 FRET ctr inactive | TEM-1 inh inactive | VIM-2 confirm 2 31
CC(=O)N1c2ccc(S(=O)(=O)NCCC(=O)Nc3ccc(C)c(Cl)c3)cc2CC1C (stereo not given)	none
Cn1c(COc2ccccc2O)[n+](C)c2ccccc21	none
Cc1cc(NCCCN2CCOCC2)n2ncc(-c3ccc(Cl)cc3)c2n1	none
CC1(C)CCCC2=C1CC1C(=O)N(O)C(=O)C1C2 (stereo not given)	none
c1cncc(Nc2nc(-c3ccncc3)cs2)c1	VIM-2 inhibitor 16 | IMP-1 inh-2 inactive | VIM-2 FRET ctr inactive | TEM-1 inh inactive | VIM-2 confirm 2 38
CCOC(=O)/C(=C/C=C1\Sc2ccccc2N1CC)C(C)=O	none
CN(C)CCCNc1ccc(-c2n[nH]c(=O)c3ccccc23)cc1[N+](=O)[O-]	VIM-2 inhibitor 59.2 | IMP-1 inh-2 inactive | VIM-2 FRET ctr inactive | TEM-1 inh inactive | VIM-2 confirm 2 68.5
CC(C)(C)C(=O)/C=c1\[nH]c(=O)/c(=C\c2ccc(F)cc2)s1	none
O=C(O)C1=C[C@@H](c2csc3ccccc23)C[C@@H](OCCCCO)O1	none
O=C(NC1CCCC1)C(c1ccc(F)cc1)N(Cc1ccc(F)cc1)C(=O)CCl (stereo not given)	none
CN(/N=C/c1cccnc1)C1=NS(=O)(=O)c2ccccc21	none
COc1ccc(/C=N/NC(=O)c2cnccn2)c(OC)c1OC	none
COc1ccc(CNc2cc(C)ccc2C)c(OC)c1OC	none
COc1ccc(C2=CC(=O)CC(c3ccccc3)C2)cc1 (stereo not given)	none
COc1cccc(CN2CC(C(=O)N(C)CC3CCOCC3)CCC2=O)c1 (stereo not given)	none
N#C/C(=C\c1ccc(-c2cccc([N+](=O)[O-])c2)o1)c1nnc(N2CCOCC2)n1-c1ccccc1	none
Cc1ccc2c(c1)c1nnc(SCC(=O)NC3CC3)nc1n2C	VIM-2 inhibitor 17 | IMP-1 inh-2 inactive | VIM-2 FRET ctr inactive | TEM-1 inh inactive | VIM-2 confirm 2 28
CC(=C/c1ccccc1)/C=N/n1c(-c2ccncc2)n[nH]c1=S	VIM-2 inhibitor 16 | IMP-1 inh-2 inactive | VIM-2 FRET ctr 48 | TEM-1 inh inactive | VIM-2 confirm 2 28
COc1ccc(Oc2nc(-c3ccccn3)ncc2OC)cc1	VIM-2 inhibitor 16.4 | IMP-1 inh-2 inactive | VIM-2 FRET ctr inactive | TEM-1 inh inactive | VIM-2 confirm 2 25.4
O=c1cc(CN2CCN(CCO)CC2)c2cc3c(cc2o1)CCC3	VIM-2 inhibitor 17 | IMP-1 inh-2 inactive | VIM-2 FRET ctr inactive | TEM-1 inh inactive | VIM-2 confirm 2 33
S=c1[nH]nc(-c2cccnc2)n1C1CCCCC1	VIM-2 inhibitor 16.0 | IMP-1 inh-2 inactive | VIM-2 FRET ctr 44.7 | TEM-1 inh inactive | VIM-2 confirm 2 26.2
CCN(CC)CCOc1cc2c(nn1)Oc1ccccc1N2C	VIM-2 inhibitor 18 | IMP-1 inh-2 inactive | VIM-2 FRET ctr inactive | TEM-1 inh inactive | VIM-2 confirm 2 20
O=c1c2ccccc2nc2c3ccccc3c(NCCN3CCOCC3)nn12	VIM-2 inhibitor 18 | IMP-1 inh-2 inactive | VIM-2 FRET ctr inactive | TEM-1 inh inactive | VIM-2 confirm 2 28

Assay outcomes deposited in PubChem by several laboratories.
